Results: ChEMBL document CHEMBL2040711, “Synthesis, characterization and antimicrobial studies of some new quinoline incorporated benzimidazole derivatives” (2012)

What was measured:
Assay type in all cases: functional
Conditions in all cases: read-out: DIZ
Staphylococcus aureus [1] = experiment: Antibacterial activity against Staphylococcus aureus at 12.5 ug/ml after 24 to 48 hrs by well plate diffusion method
Summary of the method: (§1)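 Agar well diffusion: 15-20 mL agar per dish, plates dried 1 h at 37 ± 2 °C in laminar flow, then seeded. Wells cut with an agar punch, each loaded with compound dissolved in DMSO (6.25 or 12.5 μg/mL). DMSO solvent control, ciprofloxacin standard. Plates in triplicate, incubated 37 ± 2 °C for 24–48 h. Inhibition zone diameter read in mm, with SD.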

Escherichia coli [2] = experiment: Antibacterial activity against Escherichia coli at 12.5 ug/ml after 24 to 48 hrs by well plate diffusion method; summary of the method: as §1
Aspergillus niger [3] = experiment: Antifungal activity against Aspergillus niger at 12.5 ug/ml after 72 hrs by well plate method
Xanthomonas sp. [4] = experiment: Antibacterial activity against Xanthomonas sp. at 12.5 ug/ml after 24 to 48 hrs by well plate diffusion method; summary of the method: as §1
Aspergillus niger [5] = experiment: Antifungal activity against Aspergillus niger at 6.25 ug/ml after 72 hrs by well plate method
Penicillium sp. [6] = experiment: Antifungal activity against Penicillium sp. at 6.25 ug/ml after 72 hrs by well plate method
Aspergillus terreus [7] = experiment: Antifungal activity against Aspergillus terreus at 6.25 ug/ml after 72 hrs by well plate method
Summary of the method: (§2)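 Sabouraud agar: peptone 10 g, glucose 40 g, agar 20 g per litre water, pH 5.7. Spore suspension made from a loopful of fungus in 3 mL normal saline and lawned on 20 mL agar per dish. Excess decanted, plates dried 1 h at 37 °C. Wells punched and loaded with compound in DMSO (6.25 or 12.5 μg/mL). DMSO control. Triplicate plates held at 25 °C for 72 h. Inhibition zone diameter measured. A. terreus strain NCIM 1325.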

Staphylococcus aureus [8] = experiment: Antibacterial activity against Staphylococcus aureus at 6.25 ug/ml after 24 to 48 hrs by well plate diffusion method; summary of the method: as §1
Aspergillus terreus [9] = experiment: Antifungal activity against Aspergillus terreus at 12.5 ug/ml after 72 hrs by well plate method; summary of the method: as §2
Salmonella sp. [10] = experiment: Antibacterial activity against Salmonella sp. at 12.5 ug/ml after 24 to 48 hrs by well plate diffusion method; summary of the method: as §1
Penicillium sp. [11] = experiment: Antifungal activity against Penicillium sp. at 12.5 ug/ml after 72 hrs by well plate method
Aspergillus flavus [12] = experiment: Antifungal activity against Aspergillus flavus at 12.5 ug/ml after 72 hrs by well plate method
Salmonella sp. [13] = experiment: Antibacterial activity against Salmonella sp. at 6.25 ug/ml after 24 to 48 hrs by well plate diffusion method; summary of the method: as §1
Escherichia coli [14] = experiment: Antibacterial activity against Escherichia coli at 6.25 ug/ml after 24 to 48 hrs by well plate diffusion method; summary of the method: as §1
Xanthomonas sp. [15] = experiment: Antibacterial activity against Xanthomonas sp. at 6.25 ug/ml after 24 to 48 hrs by well plate diffusion method; summary of the method: as §1
Aspergillus flavus [16] = experiment: Antifungal activity against Aspergillus flavus at 6.25 ug/ml after 72 hrs by well plate method

SMILES | zone of inhibition at 12.5 µg/mL (Staphylococcus aureus [1]) | zone of inhibition at 12.5 µg/mL (Escherichia coli [2]) | zone of inhibition at 12.5 µg/mL (Aspergillus niger [3]) | zone of inhibition at 12.5 µg/mL (Xanthomonas sp. [4]) | zone of inhibition at 6.25 µg/mL (Aspergillus niger [5]) | zone of inhibition at 6.25 µg/mL (Penicillium sp. [6]) | zone of inhibition at 6.25 µg/mL (Aspergillus terreus [7]) | zone of inhibition at 6.25 µg/mL (Staphylococcus aureus [8]) | zone of inhibition at 12.5 µg/mL (Aspergillus terreus [9]) | zone of inhibition at 12.5 µg/mL (Salmonella sp. [10]) | zone of inhibition at 12.5 µg/mL (Penicillium sp. [11]) | zone of inhibition at 12.5 µg/mL (Aspergillus flavus [12]) | zone of inhibition at 6.25 µg/mL (Salmonella sp. [13]) | zone of inhibition at 6.25 µg/mL (Escherichia coli [14]) | zone of inhibition at 6.25 µg/mL (Xanthomonas sp. [15]) | zone of inhibition at 6.25 µg/mL (Aspergillus flavus [16])
Fc1ccc(-c2cc(-c3nc4ccccc4[nH]3)c3cc(Cl)ccc3n2)cc1 | 13 mm | 13 mm | 12 mm | 10 mm | 10 mm | 16 mm | 13 mm | 12 mm | 14 mm | 9 mm | 18 mm |  |  |  |  | 
Fc1ccc(-c2cc(-c3nc4ccc(Cl)cc4[nH]3)c3cc(Cl)ccc3n2)cc1 | 16 mm | 12 mm | 10 mm | 10 mm |  | 12 mm | 9 mm | 16 mm | 9 mm | 13 mm | 17 mm | 17 mm | 10 mm | 12 mm |  | 
Fc1ccc(-c2cc(-c3nc4ncccc4[nH]3)c3cc(Cl)ccc3n2)cc1 | 18 mm | 16 mm | 14 mm | 16 mm | 12 mm |  | 9 mm | 14 mm | 15 mm | 20 mm | 13 mm | 10 mm | 9 mm | 16 mm | 15 mm | 
Fc1ccc(-c2cc(-c3nc4cc(Cl)c(Cl)cc4[nH]3)c3cc(Cl)ccc3n2)cc1 | 12 mm | 17 mm | 12 mm | 16 mm | 12 mm | 12 mm | 9 mm | 10 mm | 10 mm | 28 mm | 19 mm | 13 mm | 20 mm | 12 mm | 14 mm | 13 mm
Fc1ccc(-c2cc(-c3nc4ccccc4[nH]3)c3cc(F)ccc3n2)cc1 | 15 mm | 15 mm | 12 mm | 14 mm | 10 mm | 12 mm | 9 mm | 14 mm | 9 mm | 15 mm | 12 mm | 10 mm | 15 mm | 10 mm | 14 mm | 
Fc1ccc(-c2cc(-c3nc4ccc(Cl)cc4[nH]3)c3cc(F)ccc3n2)cc1 | 12 mm | 11 mm | 10 mm | 12 mm |  | 15 mm | 10 mm | 12 mm | 14 mm | 11 mm | 17 mm | 10 mm |  | 10 mm | 11 mm | 
Fc1ccc(-c2cc(-c3nc4ncccc4[nH]3)c3cc(F)ccc3n2)cc1 | 12 mm | 13 mm | 13 mm | 16 mm | 11 mm | 14 mm | 10 mm | 12 mm | 15 mm | 13 mm | 15 mm | 14 mm | 13 mm |  | 15 mm | 11 mm
Fc1ccc(-c2cc(-c3nc4cc(Cl)c(Cl)cc4[nH]3)c3cc(F)ccc3n2)cc1 | 15 mm | 12 mm | 13 mm | 16 mm | 10 mm |  |  | 14 mm | 9 mm | 12 mm | 12 mm | 15 mm | 9 mm |  | 12 mm | 12 mm
Fc1ccc(-c2cc(-c3nc4ccc(F)cc4[nH]3)c3cc(F)ccc3n2)cc1 | 12 mm | 16 mm | 17 mm | 14 mm | 10 mm | 13 mm | 10 mm | 12 mm | 9 mm | 13 mm | 13 mm |  | 9 mm | 16 mm |  | 
Fc1ccc(-c2cc(-c3nc4ccc(Cl)cc4[nH]3)c3ccccc3n2)cc1 | 13 mm | 16 mm | 18 mm | 15 mm | 15 mm | 12 mm | 10 mm | 12 mm | 16 mm | 17 mm | 12 mm | 16 mm | 9 mm |  | 15 mm | 11 mm
Fc1ccc(-c2cc(-c3nc4ncccc4[nH]3)c3ccccc3n2)cc1 | 16 mm | 14 mm | 16 mm | 14 mm | 14 mm | 16 mm | 9 mm | 16 mm | 10 mm | 12 mm | 17 mm | 11 mm | 9 mm | 14 mm | 10 mm | 
Fc1ccc(-c2cc(-c3nc4ccc(F)cc4[nH]3)c3ccccc3n2)cc1 | 16 mm | 11 mm | 14 mm | 13 mm |  | 12 mm | 12 mm | 10 mm | 12 mm | 11 mm | 15 mm | 14 mm | 10 mm | 10 mm |  | 
COc1ccc2nc(-c3cc(-c4ccc(F)cc4)nc4ccccc34)[nH]c2c1 | 12 mm | 14 mm | 12 mm | 14 mm | 10 mm | 16 mm | 12 mm | 12 mm | 13 mm | 11 mm | 18 mm | 10 mm | 10 mm | 12 mm | 12 mm | 
O=C(O)c1cn(C2CC2)c2cc(N3CCNCC3)c(F)cc2c1=O [CIPROFLOXACIN] | 20 mm |  |  | 22 mm |  |  |  | 18 mm |  | 31 mm |  |  | 19 mm |  | 18 mm | 
OC(Cn1cncn1)(Cn1cncn1)c1ccc(F)cc1F [FLUCONAZOLE] |  |  | 18 mm |  | 14 mm | 19 mm | 16 mm |  | 18 mm |  | 21 mm | 20 mm |  |  |  | 15 mm
